Values joined by “and” are separate entries in the source; they are usually repeats but may differ in a detail not shown here. Identical values can stand only once.
Test system: HEK-293T
Experiment: Multiplex assay against HEK293T;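 as to Population Tubulin-Different-Phenotype (%): share of the cells with healthy nuclei that show this phenotype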
Type: toxicity, cell-based
Conditions: human
In short: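 Per cents of healthy-nucleus cells form the tubulin, mitochondrial-mass and membrane-permeability phenotype values. Live cells were stained at seeding with Hoechst33342, BioTracker Green Microtubule Cytoskeleton Dye, MitoTracker Red and Annexin V Alexa Fluor 680. After compound addition they were imaged on a CQ1 microscope at 37°C and 5% CO2, and CellPathfinder machine-learning gating split them into Hoechst high-intensity objects or normal cells, normal cells into healthy, pyknosed or fragmented nuclei, and pyknosed cells into mitotic or apoptotic.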

[1] = 12 h, 1 µM, compound concentration 1 uM, replicate 1
[2] = 12 h, 1 µM, compound concentration 1 uM, replicate 2
[3] = 12 h, 10 µM, compound concentration 10 uM, replicate 1
[4] = 12 h, 10 µM, compound concentration 10 uM, replicate 2
[5] = 24 h, 1 µM, compound concentration 1 uM, replicate 1
[6] = 24 h, 1 µM, compound concentration 1 uM, replicate 2
[7] = 24 h, 10 µM, compound concentration 10 uM, replicate 1
[8] = 24 h, 10 µM, compound concentration 10 uM, replicate 2
[9] = 48 h, 10 µM, compound concentration 10 uM, replicate 1
[10] = 48 h, 10 µM, compound concentration 10 uM, replicate 2

Compound: CCCS(=O)(=O)Nc1ccc(F)c(C(=O)c2c[nH]c3ncc(Cl)cc23)c1F [PLX-4720]
- Population Apoptotic (%) [1]: 13%
- Population Fragmented Nuclei (%) [1]: 16%
- Population Healthy Nuclei (%) [1]: 62%
- Population Hoechst High Intensity Objects (%) [1]: 11%
- Population Membrane Permeable-Phenotype (%) [1]: 6%
- Population Mitochondria Different-Phenotype (%) [1]: 4%
- Population Mitotic Cells (%) [1]: 86%
- Population Normal (%) [1]: 88%
- Population Pyknosed Nuclei (%) [1]: 20%
- Population Tubulin-Different-Phenotype (%) [1]: 8%
- Total Cell Count [1]: 675
- Population Apoptotic (%) [2]: 6%
- Population Fragmented Nuclei (%) [2]: 7%
- Population Healthy Nuclei (%) [2]: 87%
- Population Hoechst High Intensity Objects (%) [2]: 2%
- Population Membrane Permeable-Phenotype (%) [2]: 2%
- Population Mitochondria Different-Phenotype (%) [2]: 10%
- Population Mitotic Cells (%) [2]: 93%
- Population Normal (%) [2]: 97%
- Population Pyknosed Nuclei (%) [2]: 5%
- Population Tubulin-Different-Phenotype (%) [2]: 14%
- Total Cell Count [2]: 1750
- Population Apoptotic (%) [3]: 21%
- Population Fragmented Nuclei (%) [3]: 13%
- Population Healthy Nuclei (%) [3]: 73%
- Population Hoechst High Intensity Objects (%) [3]: 13%
- Population Membrane Permeable-Phenotype (%) [3]: 3%
- Population Mitochondria Different-Phenotype (%) [3]: 2%
- Population Mitotic Cells (%) [3]: 78%
- Population Normal (%) [3]: 86%
- Population Pyknosed Nuclei (%) [3]: 12%
- Population Tubulin-Different-Phenotype (%) [3]: 1%
- Total Cell Count [3]: 751
- Population Apoptotic (%) [4]: 11%
- Population Fragmented Nuclei (%) [4]: 9%
- Population Healthy Nuclei (%) [4]: 86%
- Population Hoechst High Intensity Objects (%) [4]: 2%
- Population Membrane Permeable-Phenotype (%) [4]: 0%
- Population Mitochondria Different-Phenotype (%) [4]: 5%
- Population Mitotic Cells (%) [4]: 88%
- Population Normal (%) [4]: 97%
- Population Pyknosed Nuclei (%) [4]: 4%
- Population Tubulin-Different-Phenotype (%) [4]: 2%
- Total Cell Count [4]: 1952
- Population Apoptotic (%) [5]: 28%
- Population Fragmented Nuclei (%) [5]: 13%
- Population Healthy Nuclei (%) [5]: 78%
- Population Hoechst High Intensity Objects (%) [5]: 7%
- Population Membrane Permeable-Phenotype (%) [5]: 7%
- Population Mitotic Cells (%) [5]: 71%
- Population Normal (%) [5]: 92%
- Population Pyknosed Nuclei (%) [5]: 7%
- Population Tubulin-Different-Phenotype (%) [5]: 9%
- Total Cell Count [5]: 803
- Population Apoptotic (%) [6]: 3%
- Population Fragmented Nuclei (%) [6]: 20%
- Population Healthy Nuclei (%) [6]: 77%
- Population Hoechst High Intensity Objects (%) [6]: 5%
- Population Membrane Permeable-Phenotype (%) [6]: 8%
- Population Mitochondria Different-Phenotype (%) [6]: 3%
- Population Mitotic Cells (%) [6]: 96%
- Population Normal (%) [6]: 94%
- Population Pyknosed Nuclei (%) [6]: 2%
- Population Tubulin-Different-Phenotype (%) [6]: 24%
- Total Cell Count [6]: 2555
- Population Apoptotic (%) [7]: 15%
- Population Fragmented Nuclei (%) [7]: 14%
- Population Healthy Nuclei (%) [7]: 78%
- Population Hoechst High Intensity Objects (%) [7]: 6%
- Population Membrane Permeable-Phenotype (%) [7]: 5%
- Population Mitochondria Different-Phenotype (%) [7]: 2%
- Population Mitotic Cells (%) [7]: 84%
- Population Normal (%) [7]: 93%
- Population Pyknosed Nuclei (%) [7]: 6%
- Population Tubulin-Different-Phenotype (%) [7]: 3%
- Total Cell Count [7]: 975
- Population Apoptotic (%) [8]: 3%
- Population Fragmented Nuclei (%) [8]: 29%
- Population Healthy Nuclei (%) [8]: 68%
- Population Hoechst High Intensity Objects (%) [8]: 3%
- Population Membrane Permeable-Phenotype (%) [8]: 3%
- Population Mitochondria Different-Phenotype (%) [8]: 1%
- Population Mitotic Cells (%) [8]: 96%
- Population Normal (%) [8]: 96%
- Population Pyknosed Nuclei (%) [8]: 1%
- Population Tubulin-Different-Phenotype (%) [8]: 4%
- Total Cell Count [8]: 3379

Compound: CN[C@@H]1C[C@H]2O[C@@](C)([C@@H]1OC)n1c3ccccc3c3c4c(c5c6ccccc6n2c5c31)C(=O)NC4 [STAUROSPORINE]
- Population Apoptotic (%) [1]: 27%
- Population Fragmented Nuclei (%) [1]: 37%
- Population Healthy Nuclei (%) [1]: 16%
- Population Hoechst High Intensity Objects (%) [1]: 15%
- Population Membrane Permeable-Phenotype (%) [1]: 16%
- Population Mitochondria Different-Phenotype (%) [1]: 9%
- Population Mitotic Cells (%) [1]: 72%
- Population Normal (%) [1]: 84%
- Population Pyknosed Nuclei (%) [1]: 46%
- Population Tubulin-Different-Phenotype (%) [1]: 32%
- Population Apoptotic (%) [2]: 9%
- Population Fragmented Nuclei (%) [2]: 18%
- Population Healthy Nuclei (%) [2]: 35%
- Population Hoechst High Intensity Objects (%) [2]: 10%
- Population Membrane Permeable-Phenotype (%) [2]: 12%
- Population Mitochondria Different-Phenotype (%) [2]: 13%
- Population Mitotic Cells (%) [2]: 90%
- Population Normal (%) [2]: 89%
- Population Tubulin-Different-Phenotype (%) [2]: 74%
- Population Apoptotic (%) [3]: 31% and 93% and 82%
- Population Fragmented Nuclei (%) [3]: 37% and 33% and 30%
- Population Hoechst High Intensity Objects (%) [3]: 15% and 23% and 17%
- Population Membrane Permeable-Phenotype (%) [3]: 20% and 15%
- Population Normal (%) [3]: 84% and 76% and 82%
- Population Pyknosed Nuclei (%) [3]: 48% and 65% and 66%
- Population Tubulin-Different-Phenotype (%) [3]: 25% and 33% and 57%
- Population Hoechst High Intensity Objects (%) [4]: 20% and 22% and 11%
- Population Mitochondria Different-Phenotype (%) [4]: 23% and 35% and 18%
- Population Normal (%) [4]: 79% and 77% and 88%
- Population Pyknosed Nuclei (%) [4]: 52% and 55% and 35%
- Population Apoptotic (%) [5]: 48%
- Population Fragmented Nuclei (%) [5]: 35%
- Population Healthy Nuclei (%) [5]: 17%
- Population Hoechst High Intensity Objects (%) [5]: 15%
- Population Membrane Permeable-Phenotype (%) [5]: 18%
- Population Mitochondria Different-Phenotype (%) [5]: 16%
- Population Mitotic Cells (%) [5]: 51%
- Population Normal (%) [5]: 84%
- Population Pyknosed Nuclei (%) [5]: 46%
- Population Tubulin-Different-Phenotype (%) [5]: 29%
- Population Apoptotic (%) [6]: 28%
- Population Fragmented Nuclei (%) [6]: 16%
- Population Healthy Nuclei (%) [6]: 30%
- Population Hoechst High Intensity Objects (%) [6]: 14%
- Population Membrane Permeable-Phenotype (%) [6]: 10%
- Population Mitochondria Different-Phenotype (%) [6]: 25%
- Population Mitotic Cells (%) [6]: 71%
- Population Normal (%) [6]: 85%
- Population Pyknosed Nuclei (%) [6]: 52%
- Population Tubulin-Different-Phenotype (%) [6]: 73%
- Population Apoptotic (%) [7]: 58% and 87% and 91%
- Population Fragmented Nuclei (%) [7]: 37% and 33% and 27%
- Population Hoechst High Intensity Objects (%) [7]: 19% and 21% and 24%
- Population Normal (%) [7]: 80% and 75%
- Population Pyknosed Nuclei (%) [7]: 46% and 65% and 70%
- Population Fragmented Nuclei (%) [8]: 12% and 32%
- Population Hoechst High Intensity Objects (%) [8]: 13% and 29% and 22%
- Population Membrane Permeable-Phenotype (%) [8]: 12% and 14%
- Population Mitochondria Different-Phenotype (%) [8]: 25% and 57% and 62%
- Population Normal (%) [8]: 86% and 70% and 77%
- Population Pyknosed Nuclei (%) [8]: 48% and 55% and 66%
- Population Tubulin-Different-Phenotype (%) [8]: 86% and 61% and 87%
- Population Apoptotic (%) [9]: 96% and 92%
- Population Fragmented Nuclei (%) [9]: 36% and 37%
- Population Healthy Nuclei (%) [9]: 0% and 1%
- Population Hoechst High Intensity Objects (%) [9]: 22% and 19%
- Population Membrane Permeable-Phenotype (%) [9]: 0%
- Population Mitochondria Different-Phenotype (%) [9]: 100% and 80%
- Population Mitotic Cells (%) [9]: 3% and 7%
- Population Normal (%) [9]: 77% and 80%
- Population Pyknosed Nuclei (%) [9]: 62%
- Population Tubulin-Different-Phenotype (%) [9]: 100% and 60%
- Population Apoptotic (%) [10]: 97% and 93%
- Population Fragmented Nuclei (%) [10]: 23% and 21%
- Population Healthy Nuclei (%) [10]: 19% and 17%
- Population Hoechst High Intensity Objects (%) [10]: 21% and 26%
- Population Membrane Permeable-Phenotype (%) [10]: 6% and 5%
- Population Mitochondria Different-Phenotype (%) [10]: 66% and 73%
- Population Mitotic Cells (%) [10]: 2% and 6%
- Population Normal (%) [10]: 73%
- Population Pyknosed Nuclei (%) [10]: 57% and 61%
- Population Tubulin-Different-Phenotype (%) [10]: 72% and 84%
